HTRA1 inh: HTRA1 serine protease inhibitors, primary screen, biochemical, fluorescence polarization, HTS; recombinant HTRA1, FP-rhodamine activity-based probe; inhibition, % at 5.96 µM; 340,000 compounds, 0.5% hits; in the data active = inhibition above about 36%
mABHD4 FP: ABHD4 inhibitors, primary screen, biochemical, fluorescence polarization, mouse. 370,000 compounds, 0.54% hits. purified mABHD4, FP-Rh probe fluorescence polarization. (Lyso)-N-acylphosphatidylethanolamine lipase (Mus musculus), Q8VD66. inhibition, % at 8.92 µM;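 active = inhibition exceeding the mean over every tested compound plus 3 SD, cut at about 30% in these data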
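Doses – 8.92 µM, single dose · Material – wild-type mouse ABHD4 protein · Replication – single well per compound (singlicate) · Measure – percent inhibition of probe binding, normalized to plate controls · Schedule – 45 min compound pre-incubation plus 60 min probe step, 25 °C · Detection – fluorescence polarization with parallel and perpendicular emission, 525/598 nm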
SIAE inh: human SIAE inhibitors, primary screen, biochemical, fluorescence polarization, FP-Rh probe, 1536-well HTS; Sialate O-acetylesterase (Homo sapiens), Q9HAT2; SIAE FP-Rh probe binding; inhibition, % at 9.66 µM; 370,000 compounds, 0.69% hits;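 active = inhibition above a cutoff: mean of compounds within the control limits plus 3 SD of those, cut at about 17% in these data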
PRMT1 inh: PRMT1 methyltransferase inhibitors, primary screen, biochemical, fluorescence polarization; recombinant PRMT1, activity-based probe fluorescence polarization; inhibition, % at 2.79 µM; 370,000 compounds, 1.3% hits;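 active = inhibition above about 21% made by adding two undisclosed values, limit read from the data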
Target sequence (Q99873 whole entry, looked up): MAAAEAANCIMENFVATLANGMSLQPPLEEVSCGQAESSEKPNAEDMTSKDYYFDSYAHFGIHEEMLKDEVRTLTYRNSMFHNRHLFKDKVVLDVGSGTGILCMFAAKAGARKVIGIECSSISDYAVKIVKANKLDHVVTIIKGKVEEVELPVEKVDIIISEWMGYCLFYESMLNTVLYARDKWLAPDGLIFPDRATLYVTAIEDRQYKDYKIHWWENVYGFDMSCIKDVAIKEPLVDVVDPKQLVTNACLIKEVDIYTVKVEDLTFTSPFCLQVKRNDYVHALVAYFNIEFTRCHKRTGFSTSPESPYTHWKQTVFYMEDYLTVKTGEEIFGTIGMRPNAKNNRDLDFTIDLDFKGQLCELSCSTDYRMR
TCR CD3 inh: inhibitors of human TCR-CD3 interaction, primary screen, biochemical, fluorescence, TAMRA-labeled TCR probe. 360,000 compounds, 0.37% hits. T-cell receptor (TCR). inhibition, % at 9.4 µM;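 note: recombinant mutant TCR 2C K166C tagged with TAMRA read by polarization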
BSA TAMRA ctr: compounds interfering with TAMRA-BSA probe, counter-screen for TCR-CD3 interaction inhibitor project, biochemical, fluorescence, TAMRA-labeled BSA. 1,200 compounds, 10% hits. inhibition, % at 9.4 µM. TAMRA-labeled BSA probe fluorescence counterscreen. shares compounds with TCR CD3 inh; in the data active = inhibition above about 23%
TCR-CD3 inh conf: TCR-CD3 interaction inhibitors, retest, confirmation, biochemical, fluorescence, TAMRA-labeled TCR probe. shares compounds with TCR CD3 inh. TAMRA-labeled TCR probe fluorescence binding assay. inhibition, % at 9.4 µM. 1,200 compounds, 48% hits
Hits are given with their value. Sampled rows, rich in hits. Any-hit rate of the full collection: about 2.6%. Cut-off read from the data, not from the text of the source, unless noted: active = inhibition above about 19%; inactive = the rest.

`Cc1c(NC(=O)C2CCCN(S(=O)(=O)c3c(C(C)C)cc(C(C)C)cc3C(C)C)C2)c(=O)n(-c2ccccc2)n1C` (stereo not given) gave mABHD4 FP inactive, SIAE inh inactive and PRMT1 inh inactive.
C#CCn1c(=NC(=O)c2ccc(S(=O)(=O)N3CCCc4ccccc43)cc2)sc2cc(S(N)(=O)=O)ccc21 was read as HTRA1 inh inactive, mABHD4 FP inactive, SIAE inh inactive, PRMT1 inh inactive, TCR CD3 inh 21, BSA TAMRA ctr inactive and TCR-CD3 inh conf 23.
O=C1Nc2ccccc2C12NCCc1c2[nH]c2ccccc12 (stereo not given) was read as HTRA1 inh inactive, mABHD4 FP inactive, SIAE inh inactive, PRMT1 inh inactive and TCR CD3 inh inactive.
Screening CC(=O)c1ccc(OC2(C)CCN(Cc3cc4ccccc4[nH]3)C2)cc1 (stereo not given) returned mABHD4 FP inactive, SIAE inh inactive, PRMT1 inh inactive, TCR CD3 inh 31, BSA TAMRA ctr inactive and TCR-CD3 inh conf inactive.
`Cc1ccccc1C(=O)NNC(=S)NC(=O)c1cccnc1` gave HTRA1 inh inactive, mABHD4 FP inactive, SIAE inh inactive, PRMT1 inh inactive, TCR CD3 inh 26, BSA TAMRA ctr inactive and TCR-CD3 inh conf 20.
CCN1CCN(C2=C(NS(=O)(=O)c3ccccc3)C(=O)c3ccccc3C2=O)CC1 was read as HTRA1 inh inactive, mABHD4 FP inactive, SIAE inh inactive, PRMT1 inh inactive and TCR CD3 inh inactive.
Screening COc1ccc(C(=O)NC(=S)NNC(=O)c2cccnc2)cc1 returned HTRA1 inh inactive, mABHD4 FP inactive, SIAE inh inactive, PRMT1 inh inactive, TCR CD3 inh 24, BSA TAMRA ctr inactive and TCR-CD3 inh conf inactive.
CCC(CC)C(=O)NCc1ccc2c(c1)cc(C)n2C was read as HTRA1 inh inactive, mABHD4 FP inactive, SIAE inh inactive, PRMT1 inh inactive and TCR CD3 inh inactive.
Cn1nnnc1SCC(=O)Nc1nc2c(s1)CCCC2 was read as HTRA1 inh inactive, mABHD4 FP inactive, SIAE inh inactive, PRMT1 inh inactive and TCR CD3 inh inactive.
Screening O=C(OCC(=O)N1CCN(c2ccccc2)CC1)c1ccc(Cl)nc1 returned HTRA1 inh inactive, mABHD4 FP inactive, SIAE inh inactive, PRMT1 inh inactive and TCR CD3 inh inactive.
O=C1NC[C@H](Cc2ccc(O)cc2)N(CCc2cccc(F)c2)C1=O was read as mABHD4 FP inactive, SIAE inh inactive, PRMT1 inh inactive, TCR CD3 inh 64, BSA TAMRA ctr inactive and TCR-CD3 inh conf inactive.
COc1ccc(/C=C/C(=O)NC(=S)NNC(=O)c2cccnc2)cc1OC was read as HTRA1 inh inactive, mABHD4 FP inactive, SIAE inh inactive, PRMT1 inh inactive, TCR CD3 inh 27, BSA TAMRA ctr inactive and TCR-CD3 inh conf inactive.
CCOP(=O)(OCC)C(NC(=O)Nc1ccc(Cl)cc1)C(=O)N(CC)CC (stereo not given) was read as HTRA1 inh inactive, mABHD4 FP inactive, SIAE inh inactive, PRMT1 inh inactive, TCR CD3 inh 21, BSA TAMRA ctr inactive and TCR-CD3 inh conf inactive.
Screening CN1C(=O)CC(NNC(=O)c2ccccc2)C1=O (stereo not given) returned HTRA1 inh inactive, mABHD4 FP inactive, SIAE inh inactive, PRMT1 inh inactive and TCR CD3 inh inactive.
For O=C(COC(=O)c1ccc(OC(F)F)cc1)Nc1cccc(S(=O)(=O)NC2=NCCC2)c1 the results were HTRA1 inh inactive, mABHD4 FP inactive, SIAE inh inactive, PRMT1 inh inactive, TCR CD3 inh 40, BSA TAMRA ctr inactive and TCR-CD3 inh conf inactive.
For COc1ccc2cc(-c3cccc4[nH]cc(C)c34)ccc2c1 the results were mABHD4 FP inactive, SIAE inh inactive and PRMT1 inh inactive.
Cc1ccc(-n2c(SCC(=O)Nc3ccc(S(=O)(=O)Nc4cc(C)nc(C)n4)cc3)nnc2-c2ccc(C(C)(C)C)cc2)cc1 was read as mABHD4 FP inactive, SIAE inh inactive and PRMT1 inh inactive.
Screening O=C(C[C@@H]1C[C@@H]2c3cc(NC(=O)c4ccc5c(c4)OCO5)ccc3O[C@@H]2[C@@H](CO)O1)NCc1cccnc1 returned mABHD4 FP inactive, SIAE inh inactive, PRMT1 inh inactive and TCR CD3 inh inactive.
O=C(C1CCCN(S(=O)(=O)c2ccc(F)cc2)C1)N1CCN(Cc2ccccc2)CC1 (stereo not given) was read as mABHD4 FP inactive, SIAE inh inactive and PRMT1 inh inactive.
COc1ccc(Br)cc1C1CC(=O)N2CN(C)CSC2=C1C#N (stereo not given) was read as HTRA1 inh inactive, mABHD4 FP inactive, SIAE inh inactive, PRMT1 inh inactive and TCR CD3 inh inactive.
Screening Cc1cccc(C(=O)Oc2ccccc2/C=N/NC(=O)c2ccc(NC(=O)C(C)(C)C)cc2)c1 returned HTRA1 inh inactive, mABHD4 FP inactive, SIAE inh inactive, PRMT1 inh inactive, TCR CD3 inh 24, BSA TAMRA ctr inactive and TCR-CD3 inh conf 43.
`O=C(Nc1ccccc1C(F)(F)F)OCCN1C(=O)CCC12CCC(c1ccccc1)CC2` (stereo not given) gave mABHD4 FP inactive, SIAE inh inactive and PRMT1 inh inactive.
Screening COc1cc(OC)cc(C(=O)NNC(=S)NC(=O)c2cccnc2)c1 returned HTRA1 inh inactive, mABHD4 FP inactive, SIAE inh inactive, PRMT1 inh inactive, TCR CD3 inh 23, BSA TAMRA ctr inactive and TCR-CD3 inh conf 20.
`O=C(NNC(=O)C1CCN(S(=O)(=O)c2ccc(Cl)cc2)CC1)c1ccccc1O` gave HTRA1 inh inactive, mABHD4 FP inactive, SIAE inh inactive, PRMT1 inh inactive, TCR CD3 inh 34, BSA TAMRA ctr inactive and TCR-CD3 inh conf 31.
`CCOC(=O)CS(=O)(=O)c1nc(-c2ccccc2)cc(C(F)(F)F)n1` gave HTRA1 inh inactive, mABHD4 FP inactive, SIAE inh inactive, PRMT1 inh inactive, TCR CD3 inh 22, BSA TAMRA ctr inactive and TCR-CD3 inh conf inactive.
Cc1cc(C)c2c(N)c(C(=O)NN)sc2n1 was read as HTRA1 inh inactive, mABHD4 FP inactive, SIAE inh inactive, PRMT1 inh inactive, TCR CD3 inh 38, BSA TAMRA ctr inactive and TCR-CD3 inh conf 29.
O=S(=O)(c1cc(O)ccc1O)c1cccc2c(S(=O)(=O)c3cc(O)ccc3O)cccc12 was read as HTRA1 inh inactive, mABHD4 FP inactive, SIAE inh inactive, PRMT1 inh inactive, TCR CD3 inh 25, BSA TAMRA ctr inactive and TCR-CD3 inh conf inactive.

Assay outcomes from PubChem BioAssay.
